Data reported in ChEMBL document CHEMBL1123672, “Structure-activity relationships of sparsomycin and its analogues. Inhibition of peptide bond formation in cell-free systems and of L1210 and bacterial cell growth” (J Med Chem, 1987).

Assays:
Escherichia coli [1] = test: Ability to inhibit the peptide bond formation by puromycin reaction in Escherichia coli was determined; format: functional; settings: read-out: ED50 (the source's name)
Escherichia coli [2] = test: Ability to inhibit the phenylalanine synthesis in Escherichia coli was determined; format: functional; settings: read-out: ED50 (the source's name)
Outline: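 Poly(U)-directed [³H]Phe polymerization with E. coli MRE600 ribosomes ([…]) and S-100. The reaction was started with 30 μM [³H]Phe and run 30 min at 37 °C. TCA-insoluble counts were taken on glass-fiber filters. Averages of three experiments.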

Escherichia coli [3] = test: Ability to inhibit the peptide bond formation by fragment reaction in Escherichia coli was determined; format: functional; settings: read-out: ED50 (the source's name)
Outline: (§1)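 Fragment reaction: ribosomes (1 mg/mL, from E. coli MRE600 or S. cerevisiae Y166) in 150 μL of 33 mM Tris-HCl pH 7.4, 270 mM KCl, 13 mM Mg acetate, with 2 mM puromycin, 1 pmol N-acetyl-[³H]Leu-ACCAC(U) donor (ribonuclease T1 fragment of N-acetyl-[³H]Leu-tRNA), 33% methanol and test drug; no mRNA or small subunit. Values are averages of three experiments.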

L1210 = test: Ability to inhibit the colony formation of leukemia L1210 cells in agar medium (0.3%) was determined; format: functional; settings: Mus musculus, read-out: ID50 (the source's name)
[4] = test system: Saccharolobus solfataricus; test: Ability to inhibit the phenylalanine synthesis in Sulfolobus solfataricus was determined; format: functional; settings: read-out: ED50 (the source's name)
Saccharomyces cerevisiae [5] = test: Ability to inhibit the peptide bond formation by fragment reaction in Saccharomyces cerevisiae was determined; format: functional; settings: read-out: ED50 (the source's name); outline: as §1
Saccharomyces cerevisiae [6] = test: Ability to inhibit the phenylalanine synthesis in Saccharomyces cerevisiae was determined; format: functional; settings: read-out: ED50 (the source's name)
Outline: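 Yeast (S. cerevisiae Y166) ribosomes and S-100 in the same poly(U)/[³H]Phe mix as the E. coli assay, with 20 mM creatine phosphate and 50 μg/mL creatine phosphokinase as the energy system. Incubation was 30 min at 30 °C. Cold 10% TCA precipitate was filter-counted. Averages of three experiments.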

[7] = Ability to inhibit the bacterial growth of Escherichia coli (MRE600) by 50% was determined.; format: functional; parameters: reference not given here
[8] = (§2) Effect of 2-propanol on inhibition of the fragment reaction in the presence of 10 uM of compound was determined
Outline: (§3)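 Solvent comparison: the fragment reaction (ribosomes with puromycin acceptor and N-acetyl-[³H]Leu-ACCAC(U) donor, in Tris-HCl pH 7.4/KCl/Mg acetate buffer) was run with methanol, ethanol, 2-propanol or butanol as the required organic solvent. Read-out is percent inhibition at the fixed drug level given in each line; series A and B are separate experiments.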

[9] = (§4) Effect of butanol on inhibition of the fragment reaction in the presence of 10 uM of compound was determined; outline: as §3
[10] = (§5) Effect of ethanol on inhibition of the fragment reaction in the presence of 10 uM of compound was determined; outline: as §3
[11] = (§6) Effect of methanol on inhibition of the fragment reaction in the presence of 10 uM of compound was determined; outline: as §3
[12] = Ability to inhibit the growth of Escherichia coli (MRE600) by 50% was determined. Activity represent the ratio of ED50 of sparsomycin to the ED50 of the compound; format: functional
Outline: (§7)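 Liquid culture: E. coli MRE600 was grown in LB plus 0.2% glucose to A560 0.1, then 1-mL aliquots were incubated with drug 4 h at 37 °C. Growth was stopped with 0.1% sodium azide and A550 read; drug-free medium counts as 100%. ED50 (μM) is the dose giving 50% growth; the value reported is sparsomycin ED50/analogue ED50.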

[13] = Ability to inhibit the bacterial growth of Escherichia coli (MRE600) by 50% was determined Activity represent the ratio of ED50 of sparsomycin to the ED50 of the compound; format: functional; outline: as §7
[14] = Effect of 2-propanol on inhibition of the fragment reaction in the presence of 10 uM of compound was determined from Expt-A; outline: as §3
[15] = Effect of 2-propanol on inhibition of the fragment reaction in the presence of 20 uM of compound was determined from Expt-B; outline: as §3
[16] = Effect of butanol on inhibition of the fragment reaction in the presence of 10 uM of compound was determined from Expt-A; outline: as §3
[17] = Effect of ethanol on inhibition of the fragment reaction in the presence of 10 uM of compound was determined from Expt-A; outline: as §3
[18] = Effect of ethanol on inhibition of the fragment reaction in the presence of 20 uM of compound was determined from Expt-B; outline: as §3
[19] = Effect of methanol on inhibition of the fragment reaction in the presence of 10 uM of compound was determined from Expt-A; outline: as §3
[20] = Effect of methanol on inhibition of the fragment reaction in the presence of 20 uM of compound was determined from Expt-B; outline: as §3
[21] = Effect of ethanol on inhibition of the fragment reaction in the presence of 200 uM of compound was determined
[22] = Effect of methanol on inhibition of the fragment reaction in the presence of 200 uM of compound was determined
[23] = Effect of 2-propanol on inhibition of the fragment reaction in the presence of 200 uM of compound was determined
[24] = as §4; format: functional; settings: in the assay text read “100 uM” for “10 uM”; outline: as §3
[25] = as §2; format: functional; settings: in the assay text read “100 uM” for “10 uM”; outline: as §3
[26] = as §5; format: functional; settings: in the assay text read “100 uM” for “10 uM”; outline: as §3
[27] = as §6; format: functional; settings: in the assay text read “100 uM” for “10 uM”; outline: as §3

Structure (SMILES) | EC50 (Escherichia coli [1]) [µM] | EC50 (Escherichia coli [2]) [µM] | EC50 (Escherichia coli [3]) [µM] | IC50 (L1210) [µM] | EC50 [4] [µM] | EC50 (Saccharomyces cerevisiae [5]) [µM] | EC50 (Saccharomyces cerevisiae [6]) [µM] | Ratio [7] | further results
Cc1nc(O)nc(O)c1/C=C/C(=O)N[C@@H](CO)C[S@@+]([O-])CCl | 0.65 | 450 | 7.6 | 0.29 | 5000 | 17 | 220 | 0.55 | –
Cc1nc(O)nc(O)c1/C=C/C(=O)NC(CO)C[S+]([O-])CSCc1ccccc1 (stereo not drawn) | 0.13 | 0.6 | 7.6 | 0.11 | 60 | 2.6 | 0.6 | 1 | Inhibition [8]: 20%; Inhibition [9]: 54%; Inhibition [10]: 29%; Inhibition [11]: 25%
CSCSC[C@H](CO)NC(=O)/C=C/c1c(C)nc(O)nc1O | 7 | 2000 | 550 | 12.8 | – | 150 | 2000 | – | Ratio [12]: 1.8
Cc1nc(O)nc(O)c1/C=C/C(=O)NC(CO)CSC[S+](C)[O-] (stereo not drawn) | 160 | 2000 | 750 | 180 | – | 350 | 2000 | – | Ratio [13]: 0.4
Cc1nc(O)nc(O)c1/C=C/C(=O)N[C@@H](CO)C[S@+]([O-])CCl | 5000 | 2000 | 5000 | 30 | 5000 | 5000 | 2500 | 0.01 | –
CSC[S@+]([O-])C[C@H](CO)NC(=O)/C=C/c1c(C)[nH]c(=O)[nH]c1=O | 0.1 | 8.5 | 3.2 | 0.4 | 900 | 2.8 | 5.2 | 1 | Inhibition [14]: 64%; Inhibition [15]: 76%; Inhibition [16]: 86%; Inhibition [17]: 91%; Inhibition [18]: 92%; Inhibition [19]: 57%; Inhibition [20]: 64%
CCCCCCCCSC[S+]([O-])CC(CO)NC(=O)/C=C/c1c(C)nc(O)nc1O (stereo not drawn) | 0.25 | 1.6 | 60 | 0.1 | – | 300 | 1.3 | 2.5 | Inhibition [21]: 30%; Inhibition [22]: 42%; Inhibition [23]: 6%
CCCCCCCCCC[S+]([O-])CC(CO)NC(=O)/C=C/c1c(C)nc(O)nc1O (stereo not drawn) | 0.08 | 1.8 | 5000 | 0.14 | 30 | 700 | 0.2 | 3.6 | inhibition [24]: 15%; inhibition [25]: 12%; inhibition [26]: 35%; inhibition [27]: 44%
CSCSC[C@@H](CO)NC(=O)/C=C/c1c(C)nc(O)nc1O | 1000 | 2000 | 1000 | 300 | – | 550 | 2000 | 0.01 | –
CCC[S+]([O-])CC(CO)NC(=O)/C=C/c1c(C)nc(O)nc1O (stereo not drawn) | 0.23 | 140 | 4.5 | 0.75 | 1000 | 6.2 | 42 | 0.3 | –
CSC[S@@+]([O-])C[C@@H](CO)NC(=O)/C=C/c1c(C)[nH]c(=O)[nH]c1=O (racemic) | 100 | 2000 | 1000 | 300 | – | 1000 | 2000 | 0.01 | –
CSC[S@@+]([O-])C[C@H](CO)NC(=O)/C=C/c1c(C)[nH]c(=O)[nH]c1=O | 13 | 2000 | 700 | 5.8 | – | 65 | 2000 | 0.92 | –
CSC[S+]([O-])CC(CO)NC(=O)/C=C/c1cnc(O)nc1O (stereo not drawn) | 50 | 600 | 30 | 12.7 | – | 50 | 1000 | 0.27 | –
CSC[S@+]([O-])C[C@@H](CO)NC(=O)/C=C/c1c(C)nc(O)nc1O | 40 | 2000 | 1000 | 300 | – | 650 | 2000 | 0.32 | –
CSC[S+]([O-])CC(CO)NC(=O)/C=C\c1cnc(O)nc1O (stereo not drawn) | – | – | – | – | – | – | – | 0.47 | –
